The source of these data is ChEMBL document CHEMBL5046304, “Novel Pyridazin-3(2H)-one-Based Guanidine Derivatives as Potential DNA Minor Groove Binders with Anticancer Activity” (ACS Med Chem Lett, 2022).

By inhibition is commonly meant the relative decrease from the control value, in per cent. By ΔTm is commonly meant the shift of the melting midpoint relative to a reference. As usually defined, the IC50 is the midpoint of a concentration-inhibition curve.

One test relates to MCF7. As to the kind of experiment: Cytotoxicity against human MCF7 cells assessed as reduction in cell viability at 100 uM after 96 hrs by MTT assay. It is filed as functional. Put shortly:
(§1)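 Percentage inhibition of cell viability; values are means of three experiments.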

In test [1] the test system is A2780. Briefly: Cytotoxicity against human A2780 cells assessed as reduction in cell viability at 100 uM after 96 hrs by MTT assay. It counts as functional. Put shortly:
as §1
A general note: Formazan colour is commonly taken as a measure of viable cells.

Another test concerns NCI-H460. Briefly: Cytotoxicity against human NCI-H460 cells assessed as reduction in cell viability at 100 uM after […] by MTT assay. It counts as functional. An outline of the steps: as §1
A further test relates to Salmon testes DNA. As to the kind of experiment: Binding affinity to salmon sperm DNA assessed as thermal stability by measuring change in melting temperature at 15 uM at pH 7 by spectrophotometric analysis. It is filed as nucleic-acid assay. Particulars: Salmo salar.
Test [2] has as its system A2780. As to the kind of experiment: Cytotoxicity against human A2780 cells assessed as reduction in cell viability measured after 96 hrs by MTT assay. It counts as functional, cell-based. Particulars: A2780, 96 h.

Turning to `N=C(N)NCc1ccc(Cn2ncc(CNC(=N)N)cc2=O)cc1`, the inhibition at 100 µM with MCF7 turned out to be 23%; in the test with A2780 [1], 33%; with NCI-H460 it was 35%. Moreover, the ΔTm in the test on Salmon testes DNA came to 1.2 °C.
For the compound `Cc1cc(=O)n(Cc2ccc(CCl)cc2)nc1CNC(=N)N`, the inhibition at 100 µM in the test with MCF7 is 25%; in the test on A2780 [1], 54%; with NCI-H460, 7%. The IC50 in the test with A2780 [2] is over 100 µM.
Regarding `Cn1nccc(CNC(=N)N)c1=O`, the inhibition at 100 µM was 1% in the test on MCF7, 18% in the test on A2780 [1] and 1% with NCI-H460.
`N=C(N)NCc1ccc(Cn2nc(CNC(=N)N)ccc2=O)cc1`: in the test on Salmon testes DNA, the ΔTm came to 1.4 °C.
`N=C(N)NCc1ccnn(Cc2ccccc2)c1=O`: the inhibition at 100 µM in the test with MCF7 worked out at 46%; in the test on A2780 [1], 41%; in the test with NCI-H460 it was 15%.
Turning to `Cc1cc(=O)n(Cc2ccc(CNC(=N)N)cc2)nc1CNC(=N)N`, the results for the inhibition at 100 µM in the test with MCF7, with A2780 [1] and with NCI-H460 were 22%, 59% and 34%, respectively. Besides, in the test on A2780 [2], the IC50 worked out at 21 µM. In the test with Salmon testes DNA, the ΔTm was determined as 1.2 °C.
For `Cc1cc(=O)n(Cc2ccccc2)nc1CNC(=N)N`, the results for the inhibition at 100 µM in the test on MCF7, in the test with A2780 [1] and in the test on NCI-H460 were 18%, 23% and 2%, respectively.
Regarding `N=C(N)NCc1ccc(Cn2nccc(CNC(=N)N)c2=O)cc1`, the ΔTm in the test with Salmon testes DNA was 1.1 °C.
On to `Cc1cc(=O)n(Cc2ccc(CF)cc2)nc1CNC(=N)N`, for which the inhibition at 100 µM in the test on MCF7 stood at 13%; in the test with A2780 [1] it was 34%; with NCI-H460, 5%.
The corresponding values for `Cn1ncc(CNC(=N)N)cc1=O` are 2%, 24% and 13%.
The corresponding values for `Cn1nc(CNC(=N)N)ccc1=O` are 20%, 11% and 4%.
Regarding `COCc1ccc(Cn2nccc(CNC(=N)N)c2=O)cc1`, the figures for the inhibition at 100 µM in the test on A2780 [1] and in the test on NCI-H460 were 38% and 1%, respectively.
For the compound `Cc1cc(=O)n(C)nc1CNC(=N)N`, the inhibition at 100 µM came to 12% in the test on MCF7, 20% in the test on A2780 [1] and 2% in the test on NCI-H460.
The corresponding values for `N=C(N)NCc1cnn(Cc2ccccc2)c(=O)c1` are 13%, 40% and 1%.
